Measurements taken from ChEMBL document CHEMBL3351416, “Design, synthesis and biological evaluation of novel pyrenyl derivatives as anticancer agents” (Eur J Med Chem, 2015).
Active and inactive are the calls of the source. The calls are words filed in the database; no cut-off is given here.

Tests used:
[1] = Cytotoxicity against human SKOV3 cells assessed as reduction in cell viability after 48 hrs by sulforhodamine B colorimetric assay; type: functional, cell-based; conditions: SK-OV-3, 48 h
Outline: (§1)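 SKOV3 cells and the retrovirally transduced subclone SKOV3-MDR1-M6/6, which overexpresses P-glycoprotein, were grown in BME with 10% FBS at 37°C under 5% CO₂. Cells were exposed to 0-25 μM for 48 hrs. Viability was read by SRB assay and a dose curve was plotted for each cell line. Paclitaxel served as the reference drug.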

[2] = Cytotoxicity against human SKOV3-MDR1-M6/6 cells assessed as reduction in cell viability at 25 uM after 48 hrs by sulforhodamine B colorimetric assay; type: functional; outline: as §1
[3] = system: HT-29; experiment: Cytotoxicity against human HT-29 cells assessed as reduction in cell viability after 48 hrs by sulforhodamine B colorimetric assay; type: functional, cell-based; conditions: HT-29, 48 h
Outline: (§2)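 Cell lines were kept at 37°C under 5% CO₂. HepG2, Hepa1-6, HeLa and MCF-7 were grown in DMEM with 10% FBS. Caco-2 was grown in DMEM with 20% FBS. HT-29 was grown in McCoy's medium with 10% FBS. The viability assay used 10-μM doxorubicin as positive control. Values marked * came from a single dose curve.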

[4] = system: HepG2; experiment: Cytotoxicity against human HepG2 cells assessed as reduction in cell viability after 48 hrs by sulforhodamine B colorimetric assay; type: functional, cell-based; conditions: HepG2, 48 h; outline: as §2
[5] = system: MCF7; experiment: Cytotoxicity against human MCF7 cells assessed as reduction in cell viability after 48 hrs by sulforhodamine B colorimetric assay; type: functional, cell-based; conditions: MCF7, 48 h; outline: as §2
[6] = Cytotoxicity against mouse Hepa1-6 cells assessed as reduction in cell viability after 48 hrs by sulforhodamine B colorimetric assay; type: functional, cell-based; conditions: Hepa1-6, 48 h; outline: as §2
[7] = system: HeLa; experiment: Cytotoxicity against human HeLa cells assessed as reduction in cell viability after 48 hrs by sulforhodamine B colorimetric assay; type: functional, cell-based; outline: as §2
[8] = Cytotoxicity against human Caco2 cells assessed as reduction in cell viability after 48 hrs by sulforhodamine B colorimetric assay; type: functional, cell-based; conditions: Caco-2, 48 h; outline: as §2
[9] = system: HeLa; experiment: Induction of apoptosis in human HeLa cells assessed as membrane blebbing at 2 uM after 12 hrs by microscopy; type: functional, cell-based
Outline: (§3)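 HeLa cells were seeded at 1.5-2.0×10^5 cells/well and treated. Membrane blebbing and cell shrinkage were assessed by light microscopy after 8, 12 or 15 hrs.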

[10] = system: Hepatocyte; experiment: Cytotoxicity against hepatocytes (unknown origin) assessed as reduction in cell viability at <5 uM after 48 hrs by sulforhodamine B colorimetric assay; type: cell-based
Outline: (§4)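 Primary mouse hepatocytes and Hepa1-6 cells were exposed to graded doses for 48 hrs. Viability was normalized to DMSO-treated cells. Hepa1-6 cells were grown in DMEM with 10% FBS at 37°C under 5% CO₂. 10-μM doxorubicin served as the cytotoxicity positive control.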

[11] = system: Hepatocyte; experiment: Cytotoxicity against hepatocytes (unknown origin) assessed as reduction in cell viability at 50 uM after 48 hrs by sulforhodamine B colorimetric assay; type: cell-based; outline: as §4
[12] = system: Hepa1-6; experiment: Cytotoxicity against mouse Hepa1-6 cells assessed as reduction in cell viability at 50 uM after 48 hrs by sulforhodamine B colorimetric assay; type: functional, cell-based; outline: as §4
[13] = system: Hepa1-6; experiment: Cytotoxicity against mouse Hepa1-6 cells assessed as reduction in cell viability at <5 uM after 48 hrs by sulforhodamine B colorimetric assay; type: functional, cell-based; outline: as §4
[14] = system: HeLa; experiment: Induction of apoptosis in human HeLa cells assessed as PARP cleavage at <10 uM after 12 hrs by Western blotting; type: functional, cell-based
Outline: (§5)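 HeLa cells were treated for 12 hrs and lysed in 0.5% SDS buffer (50 mM Tris pH 8.0, 1 mM DTT, phosphatase and protease inhibitors). Lysates were western blotted with anti-PARP for full-length and cleaved PARP. 1 μM staurosporine served as positive control.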

[15] = system: HeLa; experiment: Induction of apoptosis in human HeLa cells assessed as membrane blebbing at 2 uM after 8 hrs by microscopy; type: functional, cell-based; conditions: in the assay text read “12 hrs” for “8 hrs”; outline: as §3
[16] = Cytotoxicity against human SKOV3-MDR1-M6/6 cells assessed as reduction in cell viability after 48 hrs by sulforhodamine B colorimetric assay; type: functional, cell-based; conditions: SKOV3-MDR1-M6/6, 48 h; outline: as §1
[17] = Drug localization in cytoplasmic membrane of human HepG2 cells at 30 uM for 3 hrs by epifluorescent microscopy; type: ADME, cell membranes; conditions: hepg2, 3 h
[18] = system: HeLa; experiment: Induction of apoptosis in human HeLa cells assessed as membrane blebbing at 2 uM after 15 hrs by microscopy; type: functional, cell-based; conditions: in the assay text read “12 hrs” for “15 hrs”; outline: as §3
[19] = system: HeLa; experiment: Induction of apoptosis in human HeLa cells assessed as PARP cleavage at 10 uM after 12 hrs by Western blotting; type: functional, cell-based; outline: as §5
[20] = Drug localization in cytoplasmic membrane of human HepG2 cells at 30 uM for 3 hrs by BODIPY TR-labelling based confocal microsocopy; type: ADME, cell membranes; conditions: hepg2, 3 h
Outline: (§6)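 Cells (200,000/well) were seeded on coverslips and incubated overnight at 37°C, then treated for 4 hrs (50 μM) or 3 hrs. They were rinsed with PBS/BSA and stained with 5 µM BODIPY TR-labeled sphingolipids for 30 min at 4°C. Cells were fixed in 4% paraformaldehyde, permeabilized with 0.2% Triton X-100, and examined by confocal microscopy using 1 µm Z-stacks.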

[21] = Drug localization in […] rich regions of cytoplasmic membrane of human HepG2 cells at 3 uM for 2 hrs by BODIPY TR-labeled sphingolipids detection based Western blotting; type: ADME, cell-based; conditions: hepg2, 2 h
Outline: (§7)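 HepG2 cells (1x10^6/plate) were treated for 4 hrs at 5 μM or for 2 hrs at 3 μM, then stained with 5 μM BODIPY TR sphingolipids for 30 min at 4°C. Cells were lysed in PBS with 0.5% Brij-96, and lysates were normalized by BCA. Lysates were separated on a step OptiPrep gradient (2.5–30%) at 125,000 g for 12 hrs. Fractions were analysed for compound fluorescence and blotted for Thy-1, Lyn and GAPDH.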

[22] = Drug localization in cytoplasmic membrane of human HepG2 cells at 50 uM for 4 hrs by BODIPY TR-labelling based confocal microsocopy; type: ADME, cell membranes; conditions: hepg2, 4 h; outline: as §6
[23] = system: HepG2; experiment: Drug localization human HepG2 cells at 50 uM for 4 hrs by epifluorescent microscopy; type: ADME, cell-based; conditions: hepg2, 4 h
[24] = Drug localization in […] rich regions of cytoplasmic membrane of human HepG2 cells at 5 uM for 4 hrs by BODIPY TR-labeled sphingolipids detection based Western blotting; type: ADME, cell-based; conditions: hepg2, 4 h; outline: as §7

SMILES | IC50 [1] | IC50 [3] | IC50 [4] | IC50 [5] | IC50 [6] | IC50 [7] | IC50 [8] | also measured
CC(=O)O[C@H]1C(=O)[C@@]2(C)[C@H]([C@H](OC(=O)c3ccccc3)[C@]3(O)C[C@H](OC(=O)[C@H](O)[C@@H](NC(=O)c4ccccc4)c4ccccc4)C(C)=C1C3(C)C)[C@]1(OC(C)=O)CO[C@@H]1C[C@@H]2O [PACLITAXEL] | < 0.001 µM |  |  |  |  |  |  | Activity [2]: 40%
CN1CCN(C(=O)CCC(=O)Nc2cc3cccc4ccc5cccc2c5c43)CC1 |  | 19.3 µM | 16.9 µM | 14.1 µM | 14.8 µM | 16.8 µM |  | 
CC(C)COC(=O)Nc1cc2cccc3ccc4cccc1c4c32 |  | 20.7 µM | 30.4 µM |  | 5.9 µM | 16.2 µM | 36.3 µM | 
c1cc2ccc3cccc4c(NCCCCN5CCCCC5)cc(c1)c2c34 | 5 µM | 2.98 µM | 1.4 µM | 1.1 µM | 2.5 µM | 2.6 µM |  | Activity [9]: Active; Activity [10]: Non-toxic; Activity [11]: Toxic; Activity [12]: Active; Activity [13]: Active; Activity [14]: inactive; Activity [15]: Active; IC50 [16]: 6.4 µM; Drug uptake [17]: Active; Activity [18]: Active; Activity [19]: Active; Drug uptake [20]: Active; Drug uptake [21]: Active
CN1CCN(CCCCNc2cc3cccc4ccc5cccc2c5c43)CC1 | 5.5 µM | 4.8 µM | 2.4 µM | 2.6 µM | 1.1 µM | 4.1 µM | 7.23 µM | Activity [9]: Active; Activity [10]: Non-toxic; Activity [11]: Toxic; Activity [12]: Active; Activity [13]: Active; Activity [14]: inactive; Activity [15]: Active; IC50 [16]: 6.2 µM; Drug uptake [17]: Active; Activity [18]: Active; Activity [19]: Active; Drug uptake [20]: Active; Drug uptake [21]: Active
c1cc2ccc3cccc4c(NCCCCCN5CCCCC5)cc(c1)c2c34 |  | 19.8 µM | 18.8 µM | 14.1 µM | 18.3 µM | 18.2 µM |  | 
O=C(CCCC(=O)N1CCCCC1)Nc1cc2cccc3ccc4cccc1c4c32 |  | > 30 µM |  | > 30 µM | > 30 µM | > 30 µM |  | 
O=C(CCC(=O)N1CCCCC1)Nc1cc2cccc3ccc4cccc1c4c32 |  |  | > 30 µM |  | > 30 µM | > 30 µM |  | 
CC(C)COCNc1cc2cccc3ccc4cccc1c4c32 |  | 14 µM | 39.6 µM |  | 9.9 µM | 9.8 µM | > 50 µM | Drug uptake [22]: Active; Drug uptake [23]: Active; Drug uptake [24]: Active
